{"source": "ChEMBL document CHEMBL1165982", "about": "“Induction of G(2)/M phase arrest and apoptosis by oridonin in human laryngeal carcinoma cells” (J Nat Prod, 2010)", "key": {"HEp-2 [1]": {"system": "HEp-2", "experiment": "Induction of apoptosis in human Hep2 cells assessed as decrease in cyclin B level at 36 uM after 24 hrs by Western blot analysis", "assay_type": "functional, cell-based", "conditions": "TDE = time-dependent effect", "summary_of_the_method": "(§1)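 Treatment: 36 µM for 0, 6, 12 or 24 h, alone or with 2.5 mM N-acetylcysteine or 500 U/mL catalase. Lysis 60 min at 4 °C in Hepes pH 7.4/1% Triton X-100 with phosphatase and protease inhibitors, spin 13000g. Lysates run on 12% SDS-PAGE, blotted to nitrocellulose, probed with polyclonal antibodies, HRP/DAB detection. Representative of ≥3 experiments.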"}, "HEp-2 [2]": {"system": "HEp-2", "experiment": "Induction of apoptosis in human Hep2 cells assessed as accumulation in G2/M phase using PI staining at 36 uM after 24 hrs by flow cytometeric analysis in presence of N-acetyl-cysteine ROS scavenger", "assay_type": "functional", "summary_of_the_method": "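HEp-2 cells were pretreated 1 h with 2.5 mM N-acetylcysteine, then co-incubated with 36 µM for 24 h. They were then fixed in 70% ethanol (≥12 h, 4 °C) and stained on ice in the dark for 30 min with 50 µg/mL PI and 1 mg/mL RNase A. G2/M and subG1 fractions were read by flow cytometry, ≥10 000 cells counted. n = 3.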"}, "HEp-2 [3]": {"system": "HEp-2", "experiment": "Induction of apoptosis in human Hep2 cells assessed as morphological changes at 36 uM after 24 hrs by microscopy", "assay_type": "functional, cell-based"}, "HEp-2 [4]": {"system": "HEp-2", "experiment": "Induction of apoptosis in human Hep2 cells at 36 uM after 24 hrs by MTT assay in presence of z-DEVD-fmk caspase 3 inhibitor", "assay_type": "functional, cell-based", "summary_of_the_method": "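HEp-2 cells in RPMI-1640 with 10% FBS at 37 °C, 5% CO2, seeded at 1.2 × 10^4 cells/well and grown 24 h. Pretreated 1 h with z-DEVD-fmk (5 µM, line 1) or z-VAD-fmk (10 µM, line 2), then exposed to 36 µM agent for 24 h, with DMSO below 0.05%. Cell inhibitory ratio read by MTT; n = 3, mean ± SD.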"}, "HEp-2 [5]": {"system": "HEp-2", "experiment": "Induction of apoptosis in human Hep2 cells assessed as apoptotic bodies using acridine orange staining at 36 uM after 24 hrs by microscopic analysis in presence of N-acetyl-cysteine ROS scavenger", "assay_type": "functional, cell-based"}, "HEp-2 [6]": {"system": "HEp-2", "experiment": "Induction of apoptosis in human Hep2 cells assessed as apoptotic bodies using acridine orange staining at 36 uM after 24 hrs by microscopic analysis", "assay_type": "functional, cell-based"}, "HEp-2 [7]": {"system": "HEp-2", "experiment": "Induction of apoptosis in human Hep2 cells assessed as increase in p21/WAF1 level at 36 uM after 24 hrs by Western blot analysis", "assay_type": "functional, cell-based", "summary_of_the_method": "as §1"}, "HEp-2 [8]": {"system": "HEp-2", "experiment": "Induction of apoptosis in human Hep2 cells assessed as increase in AIF level at 36 uM after 24 hrs by Western blot analysis in presence of NAC", "assay_type": "functional, cell-based", "summary_of_the_method": "as §1"}, "HEp-2 [9]": {"system": "HEp-2", "experiment": "Induction of apoptosis in human Hep2 cells assessed as increase in p21/WAF1 level at 36 uM after 24 hrs by Western blot analysis in presence of NAC", "assay_type": "functional, cell-based", "summary_of_the_method": "as §1"}, "HEp-2 [10]": {"system": "HEp-2", "experiment": "Induction of apoptosis in human Hep2 cells assessed as increase in phospho-cdc2 (Tyr15) level at 36 uM from 6 to 24 hrs by Western blot analysis in presence of NAC", "assay_type": "functional, cell-based", "summary_of_the_method": "as §1"}, "HEp-2 [11]": {"system": "HEp-2", "experiment": "Cell cycle arrest in human Hep2 cells assessed as accumulation at G2/M phase at 36 uM after 6 hrs using propidium iodide staining by flow cytometry", "assay_type": "functional", "summary_of_the_method": "(§2)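 ATCC HEp-2 in RPMI-1640 with 10% FBS at 37 °C, 5% CO2, exposed to 36 µM for 0, 6, 12 or 24 h. 1 × 10^6 cells were fixed in 70% ethanol at 4 °C for at least 12 h, then stained on ice in the dark for 30 min with 50 µg/mL PI plus 1 mg/mL RNase A. Read by flow cytometry, ≥10 000 cells per sample. SubG1 counted as the apoptotic fraction. n = 3.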"}, "HEp-2 [12]": {"system": "HEp-2", "experiment": "Induction of ROS generation in human Hep2 cells assessed as ROS level at 36 uM after 24 hrs in presence of N-acetyl-cysteine ROS scavenger", "assay_type": "functional", "summary_of_the_method": "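ROS read as % DCF-positive cells after 24 h co-incubation of 36 µM with 2.5 mM N-acetylcysteine. DCF-DA loading 15 min at 37 °C; flow cytometry at ex 480 / em 525 nm. n = 3.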"}, "HEp-2 [13]": {"system": "HEp-2", "experiment": "Induction of ROS generation in human Hep2 cells assessed as ratio of DCF-positive cells at 36 uM after 3 hrs relative to control", "assay_type": "functional", "summary_of_the_method": "(§3)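 Cells exposed to 36 µM for 0, 3, 6, 12 or 24 h, then loaded with DCF-DA (10 mM as printed) for 15 min at 37 °C. Harvested, resuspended in PBS and read by flow cytometry (ex 480 nm, em 525 nm). Result given as % DCF-positive cells. n = 3.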"}, "HEp-2 [14]": {"system": "HEp-2", "experiment": "Induction of apoptosis in human Hep2 cells assessed as increase in phospho-cdc25C (ser216) level at 36 uM from 6 to 24 hrs by Western blot analysis", "assay_type": "functional, cell-based", "summary_of_the_method": "as §1"}, "HEp-2 [15]": {"system": "HEp-2", "experiment": "Cell cycle arrest in human Hep2 cells assessed as accumulation at G2/M phase at 36 uM after 24 hrs using propidium iodide staining by flow cytometry", "assay_type": "functional", "summary_of_the_method": "as §2"}, "HEp-2 [16]": {"system": "HEp-2", "experiment": "Induction of apoptosis in human Hep2 cells assessed as increase in pro-apoptotic Bax protein at 36 uM after 24 hrs by Western blot analysis in presence of CAT", "assay_type": "functional, cell-based", "summary_of_the_method": "as §1"}, "HEp-2 [17]": {"system": "HEp-2", "experiment": "Induction of apoptosis in human Hep2 cells assessed as increase in pro-apoptotic Bax protein at 36 uM after 6 hrs by Western blot analysis", "assay_type": "functional, cell-based", "summary_of_the_method": "as §1"}, "HEp-2 [18]": {"system": "HEp-2", "experiment": "Induction of ROS generation in human Hep2 cells at 36 uM after 3 hrs relative to control", "assay_type": "functional, cell-based", "summary_of_the_method": "as §3"}, "HEp-2 [19]": {"system": "HEp-2", "experiment": "Induction of apoptosis in human Hep2 cells assessed as increase in AIF level at 36 uM after 24 hrs by Western blot analysis in presence of CAT", "assay_type": "functional, cell-based", "summary_of_the_method": "as §1"}, "HEp-2 [20]": {"system": "HEp-2", "experiment": "Induction of apoptosis in human Hep2 cells assessed as increase in AIF level at 36 uM after 6 hrs by Western blot analysis", "assay_type": "functional, cell-based", "summary_of_the_method": "as §1"}, "HEp-2 [21]": {"system": "HEp-2", "experiment": "Induction of apoptosis in human Hep2 cells assessed as increase in p21/WAF1 level at 36 uM from 6 to 24 hrs by Western blot analysis", "assay_type": "functional, cell-based", "summary_of_the_method": "as §1"}, "HEp-2 [22]": {"system": "HEp-2", "experiment": "Cell cycle arrest in human Hep2 cells assessed as accumulation at G2/M phase at 36 uM after 12 hrs using propidium iodide staining by flow cytometry", "assay_type": "functional", "summary_of_the_method": "as §2"}, "HEp-2 [23]": {"system": "HEp-2", "experiment": "Induction of apoptosis in human Hep2 cells assessed as fragmented DNA using acridine orange staining at 36 uM after 24 hrs by microscopic analysis in presence of N-acetyl-cysteine ROS scavenger", "assay_type": "functional, cell-based"}, "HEp-2 [24]": {"system": "HEp-2", "experiment": "Cytotoxicity against human Hep2 cells after 24 hrs by MTT assay", "assay_type": "functional, cell-based", "conditions": "HEp-2, 24 h", "summary_of_the_method": "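Cells seeded at 1.2 × 10^4 per well in 96-well plates, grown 24 h, then treated over 10.7–81 µM for 6, 12, 24, 36 or 48 h. Viability read by MTT. DMSO kept below 0.05%. IC50 taken at 24 h.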"}, "HEp-2 [25]": {"system": "HEp-2", "experiment": "Induction of apoptosis in human Hep2 cells assessed as caspase activated DNase level at 36 uM after 24 hrs by Western blot analysis in presence of NAC", "assay_type": "functional, cell-based", "summary_of_the_method": "as §1"}}, "note": "The source made the active and inactive calls. The rule behind the calls is not given here."}
{"compound": "C=C1C(=O)[C@]23[C@H](O)[C@H]1CC[C@H]2[C@@]12CO[C@]3(O)[C@@H](O)[C@@H]1C(C)(C)CC[C@@H]2O", "note": "[ORIDONIN]", "values": [{"measurement": "Activity", "setting": "HEp-2 [1]", "value": "tde"}, {"measurement": "Activity", "setting": "HEp-2 [2]", "value": 14, "unit": "%"}, {"measurement": "Activity", "setting": "HEp-2 [3]", "value": "Active"}, {"measurement": "Activity", "setting": "HEp-2 [4]", "value": "inactive"}, {"measurement": "Activity", "setting": "HEp-2 [5]", "value": "inactive"}, {"measurement": "Activity", "setting": "HEp-2 [6]", "value": "Active"}, {"measurement": "Activity", "setting": "HEp-2 [7]", "value": "inactive"}, {"measurement": "Activity", "setting": "HEp-2 [8]", "value": "inactive"}, {"measurement": "Activity", "setting": "HEp-2 [9]", "value": "inactive"}, {"measurement": "Activity", "setting": "HEp-2 [10]", "value": "inactive"}, {"measurement": "Activity", "setting": "HEp-2 [11]", "value": 32.84, "unit": "%"}, {"measurement": "Activity", "setting": "HEp-2 [12]", "value": 4.41, "unit": "%"}, {"measurement": "Activity", "setting": "HEp-2 [13]", "value": 16.65, "unit": "%"}, {"measurement": "Activity", "setting": "HEp-2 [14]", "value": "Active"}, {"measurement": "Activity", "setting": "HEp-2 [15]", "value": 25.84, "unit": "%"}, {"measurement": "Activity", "setting": "HEp-2 [16]", "value": "inactive"}, {"measurement": "Activity", "setting": "HEp-2 [17]", "value": "Active"}, {"measurement": "Activity", "setting": "HEp-2 [18]", "value": "Active"}, {"measurement": "Activity", "setting": "HEp-2 [19]", "value": "inactive"}, {"measurement": "Activity", "setting": "HEp-2 [20]", "value": "Active"}, {"measurement": "Activity", "setting": "HEp-2 [21]", "value": "Active"}, {"measurement": "Activity", "setting": "HEp-2 [22]", "value": 40.57, "unit": "%"}, {"measurement": "Activity", "setting": "HEp-2 [23]", "value": "inactive"}, {"measurement": "IC50", "setting": "HEp-2 [24]", "value": 37.1, "unit": "µM"}, {"measurement": "Activity", "setting": "HEp-2 [25]", "value": "inactive"}]}
